The text below walks through data of ChEMBL document CHEMBL4373719, “A Comparative Assessment Study of Known Small-Molecule Keap1-Nrf2 Protein-Protein Interaction Inhibitors: Chemical Synthesis, Binding Properties, and Cellular Activity” (J Med Chem, 2019).

Active and inactive are the calls of the source. No cut-off for these calls is given here.

For assay [1], the target named is Kelch-like ECH-associated protein 1 (Mus musculus) (UniProt Q9Z2X8). Description: Binding affinity to Keap1 in mouse Hepa1c1c7 cells assessed as reduction in Keap1 interaction by measuring induction of NQO1 activity at 1 to 10 uM measured after 24 hrs. The format is cell-based.
Chain of Kelch-like ECH-associated protein 1 (Mus musculus) (Q9Z2X8 whole entry, the tested form may be a part): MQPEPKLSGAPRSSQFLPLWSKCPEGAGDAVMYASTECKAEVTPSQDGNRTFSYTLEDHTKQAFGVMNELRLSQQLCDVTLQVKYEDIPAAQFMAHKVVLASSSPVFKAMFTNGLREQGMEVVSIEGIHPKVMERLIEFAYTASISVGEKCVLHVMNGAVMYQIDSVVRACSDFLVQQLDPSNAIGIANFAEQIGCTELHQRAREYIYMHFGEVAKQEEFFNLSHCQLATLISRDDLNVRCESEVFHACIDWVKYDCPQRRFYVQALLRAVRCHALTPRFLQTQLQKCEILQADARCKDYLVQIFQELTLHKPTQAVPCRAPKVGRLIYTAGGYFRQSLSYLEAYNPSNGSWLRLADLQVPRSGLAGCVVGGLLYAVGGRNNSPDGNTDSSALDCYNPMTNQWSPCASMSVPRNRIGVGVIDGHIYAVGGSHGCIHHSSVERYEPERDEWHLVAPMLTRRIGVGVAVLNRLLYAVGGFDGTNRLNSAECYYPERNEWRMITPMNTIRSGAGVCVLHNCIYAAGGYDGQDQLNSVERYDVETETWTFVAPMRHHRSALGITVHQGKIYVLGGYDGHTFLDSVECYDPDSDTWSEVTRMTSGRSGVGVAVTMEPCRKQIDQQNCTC
The target in assay [2] is T1, Kelch-like ECH-associated protein 1 (Homo sapiens, UniProt Q14145). Description: Binding affinity to recombinant human KEAP1 Kelch domain (321 to 609 residues) expressed in Escherichia coli BL21 (DE3) by surface plasmon resonance analysis. (SPR reads the build-up and loss of mass on a sensor chip optically.)
T1 sequence (Q14145 whole entry, the tested form may be a part): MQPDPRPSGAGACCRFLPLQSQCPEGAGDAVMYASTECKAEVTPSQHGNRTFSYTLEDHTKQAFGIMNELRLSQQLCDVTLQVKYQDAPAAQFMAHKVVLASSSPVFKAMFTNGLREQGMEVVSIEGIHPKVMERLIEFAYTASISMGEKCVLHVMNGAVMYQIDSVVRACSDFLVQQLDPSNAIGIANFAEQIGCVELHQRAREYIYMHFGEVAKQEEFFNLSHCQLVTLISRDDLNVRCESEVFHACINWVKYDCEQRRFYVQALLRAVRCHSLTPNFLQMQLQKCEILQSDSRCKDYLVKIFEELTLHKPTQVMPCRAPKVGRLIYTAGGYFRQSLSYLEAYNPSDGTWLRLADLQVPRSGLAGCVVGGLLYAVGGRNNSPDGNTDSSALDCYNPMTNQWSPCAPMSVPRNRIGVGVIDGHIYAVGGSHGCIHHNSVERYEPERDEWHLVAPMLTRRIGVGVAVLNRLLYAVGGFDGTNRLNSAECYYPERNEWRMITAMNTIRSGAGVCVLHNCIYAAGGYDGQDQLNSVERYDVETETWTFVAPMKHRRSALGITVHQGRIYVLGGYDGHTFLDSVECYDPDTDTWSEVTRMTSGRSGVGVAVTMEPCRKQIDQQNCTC
Assay [3] addresses T1, Kelch-like ECH-associated protein 1. Description: Inhibition of […]-LDEETGEFL-NH2 binding to recombinant human KEAP1 Kelch domain (321 to 609 residues) expressed in Escherichia coli BL21 (DE3) measured after 10 to 15 mins by fluorescence polarization assay. (Fluorescence polarisation rises when a labelled molecule tumbles more slowly, as on binding a larger partner.)
The target is the same in assay [4]. Description: Binding affinity to recombinant human KEAP1 Kelch domain (321 to 609 residues) expressed in Escherichia coli BL21 (DE3) assessed as thermal stabilization by sypro orange dye based thermal shift assay.
Assay [5] in a line: Redox cycling activity of the compound assessed as H2O2 production measured after 15 mins in presence of TCEP by phenol red reagent based horseradish peroxidase coupled assay.
For assay [6], the target named is T1, Kelch-like ECH-associated protein 1. Description: Binding affinity to KEAP1 (unknown origin) by surface plasmon resonance analysis. Put shortly:
(§1)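 Keap1 Kelch domain immobilized covalently on a biosensor chip. Compounds injected as two-fold serial dilutions (7–8 concentrations), with blank-injection and reference-surface subtraction. Kd from steady-state affinity: equilibrium response at end of injection plotted against concentration and fitted to a 1:1 Langmuir isotherm. For very slowly dissociating binders, single-concentration or OneStep gradient injections were fitted globally to a 1:1 kinetic model to give ka, kd and Kd.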

Assay [7] has the same target. Description: Inhibition of TAMRA-labeled AFFAQLQLDEETGEFL binding to recombinant human KEAP1 Kelch domain (321 to 609 residues) measured after 1 hr by fluorescence polarization assay.
The target in assay [8] is Kelch-like ECH-associated protein 1 (Mus musculus) (UniProt Q9Z2X8). Description: Binding affinity to Keap1 in mouse Hepa1c1c7 cells assessed as reduction in Keap1 interaction by measuring induction of NQO1 activity measured after 24 hrs. The format is cell-based.
The target in assay [9] is T1, Kelch-like ECH-associated protein 1. Description: Binding affinity to recombinant human KEAP1 Kelch domain (321 to 609 residues) expressed in Escherichia coli BL21 (DE3) assessed as dissociation rate constant up to 1 uM by surface plasmon resonance analysis. Put shortly:
as §1

Assay [10] shares this target.
Assay [11] has the same target. Description: Binding affinity to recombinant human KEAP1 Kelch domain (321 to 609 residues) expressed in Escherichia coli BL21 (DE3) assessed as association rate constant up to 1 uM by surface plasmon resonance analysis. The gist of the method:
as §1

Turning to `O=C(O)COc1cccc(CNC(=O)Nc2nnc(-c3ccco3)o2)c1`, the result in [1] and in assay [5] was inactive. The Kd (commonly the equilibrium constant for the complex coming apart) in assay [2] is at most 582 µM; in [6], 100 to 1000 µM. In assay [3], the Ki (commonly a measure of affinity in units of concentration, obtained from inhibition or displacement) is at most 800 µM. Also, the EC50 (in general, the concentration giving half of the maximal effect) in assay [4] was at most 800 µM.

For the compound `CCCCC1CCCN1C(=O)[C@@H]1CCC[C@H](c2cccc(-n3ncc(C(=O)O)c3C3CC3)c2)C1` (relative stereo), the equilibrium dissociation constant (Kd) in assay [2] turned out to be 0.019 µM. In addition, in assay [7], the IC50 – broadly, the concentration that inhibits the measured activity by half – is 0.063 µM. Moreover, in assay [3], the Ki turned out to be 0.013 µM. Also, the Activity entry in assay [8] is “Dose-dependent effect”. For the same compound, the dissociation rate constant (koff) – broadly, the first-order rate constant of dissociation – in assay [9] turned out to be 0.00226 s⁻¹. Besides, the ΔTm (as a rule, the shift of the melting midpoint relative to a reference) in assay [10] is 19 °C. Further, in assay [4], the EC50 is 10 µM. Further, the result in assay [5] was inactive. The Ka in assay [11] came out at 1.16 ×10⁵ /M/s.
